Experiment [1] is described as follows: Inhibition of platelet aggregation in human platelet rich plasma (PRP).
Experiment [2] deals with T1, Integrin alpha-IIb/beta-3 (Homo sapiens, UniProt P08514+P05106). Nature of the experiment: Inhibition of platelet aggregation in human gel-purified platelets containing fibrinogen (GPP+Fg). The method, boiled down:
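Platelets are gel-filtered from human PRP on sepharose (2×10⁸ platelets/mL). They are assayed with 1 mM CaCl₂ and 1 mg/mL fibrinogen across a range of test-agent concentrations, and IC₅₀ is calculated from the inhibition curve.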

Experiment [3] concerns the target T1, Integrin alpha-IIb/beta-3. Nature of the experiment: Inhibition of platelet aggregation in human platelet rich plasma (PRP). In outline: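 Human PRP is obtained by centrifuging blood at 150g for 10 min; platelet-poor plasma serves as the 100% transmittance blank. PRP at 2×10⁸ platelets/mL is preincubated with test agent at several concentrations for 8 min. It is then stimulated with ADP (10 μM final), and aggregation is followed as light transmittance over time to derive IC₅₀.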

Molecules are shown by their SMILES. Bounds are passed on as bounds.

T1 sequence (P05106 27-788 limits assumed): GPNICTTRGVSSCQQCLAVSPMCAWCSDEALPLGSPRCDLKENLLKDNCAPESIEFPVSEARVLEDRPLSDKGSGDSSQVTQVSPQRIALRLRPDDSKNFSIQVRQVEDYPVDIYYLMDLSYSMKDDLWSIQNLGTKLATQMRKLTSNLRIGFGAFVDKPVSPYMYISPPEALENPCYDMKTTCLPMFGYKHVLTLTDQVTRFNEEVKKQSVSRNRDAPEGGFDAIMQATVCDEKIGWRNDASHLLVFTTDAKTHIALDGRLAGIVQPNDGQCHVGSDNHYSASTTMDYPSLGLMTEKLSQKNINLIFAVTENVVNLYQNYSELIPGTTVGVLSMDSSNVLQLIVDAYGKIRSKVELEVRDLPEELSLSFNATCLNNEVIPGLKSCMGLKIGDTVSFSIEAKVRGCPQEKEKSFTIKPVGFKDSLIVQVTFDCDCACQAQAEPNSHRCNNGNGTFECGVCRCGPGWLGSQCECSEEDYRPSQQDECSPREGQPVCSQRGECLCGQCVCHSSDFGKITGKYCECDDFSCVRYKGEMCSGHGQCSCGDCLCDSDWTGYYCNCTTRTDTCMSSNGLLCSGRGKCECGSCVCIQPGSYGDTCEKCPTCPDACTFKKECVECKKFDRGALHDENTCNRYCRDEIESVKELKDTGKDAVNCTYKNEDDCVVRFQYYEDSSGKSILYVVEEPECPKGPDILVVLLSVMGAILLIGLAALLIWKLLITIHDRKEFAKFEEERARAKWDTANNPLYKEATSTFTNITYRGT
T1 sequence (P08514 32-887 limits assumed): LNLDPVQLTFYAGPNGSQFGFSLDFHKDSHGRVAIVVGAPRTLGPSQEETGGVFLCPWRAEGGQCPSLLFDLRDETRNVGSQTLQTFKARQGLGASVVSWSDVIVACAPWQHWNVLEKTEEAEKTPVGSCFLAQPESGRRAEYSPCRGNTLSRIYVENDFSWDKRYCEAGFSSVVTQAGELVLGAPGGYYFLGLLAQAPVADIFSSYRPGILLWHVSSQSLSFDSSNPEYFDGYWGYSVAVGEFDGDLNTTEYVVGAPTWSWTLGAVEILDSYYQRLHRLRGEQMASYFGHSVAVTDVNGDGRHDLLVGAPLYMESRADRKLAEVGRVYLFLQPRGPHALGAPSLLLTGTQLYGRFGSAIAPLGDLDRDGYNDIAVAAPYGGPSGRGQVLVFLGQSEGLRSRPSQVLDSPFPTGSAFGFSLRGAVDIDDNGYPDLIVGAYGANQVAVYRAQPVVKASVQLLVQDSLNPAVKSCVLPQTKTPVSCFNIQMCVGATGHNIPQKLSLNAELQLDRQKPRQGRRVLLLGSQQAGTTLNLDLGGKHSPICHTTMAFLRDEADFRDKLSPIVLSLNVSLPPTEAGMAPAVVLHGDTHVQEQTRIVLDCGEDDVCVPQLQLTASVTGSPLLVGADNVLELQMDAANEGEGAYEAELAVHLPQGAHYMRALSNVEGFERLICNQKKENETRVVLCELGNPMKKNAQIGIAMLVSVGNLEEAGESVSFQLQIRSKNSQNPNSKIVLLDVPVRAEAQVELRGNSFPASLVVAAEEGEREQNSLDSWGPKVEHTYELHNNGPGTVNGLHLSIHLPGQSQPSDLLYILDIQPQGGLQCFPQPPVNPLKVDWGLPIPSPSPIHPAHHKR
T1 sequence (P08514 891-1039 limits assumed): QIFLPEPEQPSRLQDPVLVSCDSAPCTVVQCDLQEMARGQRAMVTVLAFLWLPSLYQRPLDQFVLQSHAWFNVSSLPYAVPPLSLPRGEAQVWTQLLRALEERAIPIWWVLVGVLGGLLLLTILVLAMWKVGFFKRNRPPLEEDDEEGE

Broadly, the IC50 is the concentration needed to halve the response being measured. Higher therefore signals weaker potency in that assay. In the case of `N=C(N)c1ccc(C2=NO[C@@H](CC(=O)NCCC(=O)O)C2)cc1`, the IC50 in experiment [1] was 0.24 µM; in experiment [2], 0.14 µM.
As to `Cc1cc(C)c(S(=O)(=O)N[C@H](CNC(=O)C2=NOC(CCCCNc3ncc[nH]3)C2)C(=O)O)c(C)c1` (stereo partly specified), the IC50 stood at 68 µM in experiment [1] and 28 µM in experiment [2].
Regarding `O=C(NC[C@H](NS(=O)(=O)c1c(Cl)cccc1Cl)C(=O)O)C1=NOC(CCCCNc2ncc[nH]2)C1` (stereo partly specified) [2-(2,6-Dichloro-benzenesulfonylamino)-3-({5-[4-(1H-imidazol-2-ylamino)-butyl]-4,5-dihydro-isoxazole-3-carbonyl}-amino)-propionic acid], the 50% inhibitory concentration (IC50) in experiment [1] came to 0.35 µM; in experiment [2], 0.19 µM.
Compound `Cc1cccc(Cl)c1S(=O)(=O)N[C@@H](CNC(=O)C1=NOC(CCCCNc2ncc[nH]2)C1)C(=O)O` (stereo partly specified) [2-(2-Chloro-6-methyl-benzenesulfonylamino)-3-({5-[4-(1H-imidazol-2-ylamino)-butyl]-4,5-dihydro-isoxazole-3-carbonyl}-amino)-propionic acid] came in with an IC50 in experiment [1] of 0.39 µM.
The compound `O=C(NC[C@H](NS(=O)(=O)c1c(Cl)cc(-c2ccccc2)cc1Cl)C(=O)O)C1=NOC(CCCCNc2ncc[nH]2)C1` (stereo partly specified) [2-(3,5-Dichloro-biphenyl-4-sulfonylamino)-3-({5-[4-(1H-imidazol-2-ylamino)-butyl]-4,5-dihydro-isoxazole-3-carbonyl}-amino)-propionic acid] showed an IC50 in experiment [1] of 1.6 µM.
As for `Cc1cc(-c2ccccc2)cc(C)c1S(=O)(=O)N[C@@H](CNC(=O)C1=NOC(CCCCNc2ncc[nH]2)C1)C(=O)O` (stereo partly specified) [2-(3,5-Dimethyl-biphenyl-4-sulfonylamino)-3-({5-[4-(1H-imidazol-2-ylamino)-butyl]-4,5-dihydro-isoxazole-3-carbonyl}-amino)-propionic acid], the IC50 in experiment [1] came to 3.1 µM; in experiment [2] it was 0.69 µM.
In experiment [1], `Cc1cc(-c2ccccc2)cc(C)c1S(=O)(=O)N[C@@H](CNC(=O)C1=NOC(CCCCNc2ccccn2)C1)C(=O)O` (stereo partly specified) [2-(3,5-Dimethyl-biphenyl-4-sulfonylamino)-3-({5-[4-(pyridin-2-ylamino)-butyl]-4,5-dihydro-isoxazole-3-carbonyl}-amino)-propionic acid] gave an IC50 of more than 100 µM.
Compound `Cc1noc(C)c1S(=O)(=O)N[C@@H](CNC(=O)C1=NOC(CCCCNc2ncc[nH]2)C1)C(=O)O` (stereo partly specified) [2-(3,5-Dimethyl-isoxazole-4-sulfonylamino)-3-({5-[4-(1H-imidazol-2-ylamino)-butyl]-4,5-dihydro-isoxazole-3-carbonyl}-amino)-propionic acid] yielded an IC50 in experiment [1] of 1.5 µM.
On to `CC(C)c1ccc(S(=O)(=O)N[C@@H](CNC(=O)C2=NOC(CCCCNc3ccccn3)C2)C(=O)O)cc1` (stereo partly specified) [2-(4-Isopropyl-benzenesulfonylamino)-3-({5-[4-(pyridin-2-ylamino)-butyl]-4,5-dihydro-isoxazole-3-carbonyl}-amino)-propionic acid], for which, in experiment [1], the IC50 was more than 100 µM.
`O=C(NC[C@H](NS(=O)(=O)c1ccc(-c2ccccc2)cc1)C(=O)O)C1=NOC(CCCCNc2ncc[nH]2)C1` (stereo partly specified) [2-(Biphenyl-4-sulfonylamino)-3-({5-[4-(1H-imidazol-2-ylamino)-butyl]-4,5-dihydro-isoxazole-3-carbonyl}-amino)-propionic acid]: the results for the IC50 in experiment [1] and in experiment [2] were 43 µM and 5 µM, respectively.
On to `O=C(NC[C@H](NS(=O)(=O)c1cccc2ccccc12)C(=O)O)C1=NOC(CCCCNc2ccccn2)C1` (stereo partly specified) [2-(Naphthalene-1-sulfonylamino)-3-({5-[4-(pyridin-2-ylamino)-butyl]-4,5-dihydro-isoxazole-3-carbonyl}-amino)-propionic acid], for which the IC50 in experiment [1] is more than 100 µM.
Regarding `N[C@@H](CNC(=O)C1=NOC(CCCCNc2ncc[nH]2)C1)C(=O)O` (stereo partly specified) [2-Amino-3-({5-[4-(1H-imidazol-2-ylamino)-butyl]-4,5-dihydro-isoxazole-3-carbonyl}-amino)-propionic acid], the IC50 came to 84 µM in experiment [1] and 47 µM in experiment [2].
With `O=C(NC[C@H](NS(=O)(=O)c1ccccc1)C(=O)O)C1=NOC(CCCCNc2ccccn2)C1` (stereo partly specified) [2-Benzenesulfonylamino-3-({5-[4-(pyridin-2-ylamino)-butyl]-4,5-dihydro-isoxazole-3-carbonyl}-amino)-propionic acid], the IC50 came to 30 µM in experiment [1] and 18 µM in experiment [2].
For the compound `O=C(N[C@@H](CNC(=O)C1=NOC(CCCCNc2ccccn2)C1)C(=O)O)OCc1ccccc1` (stereo partly specified) [2-Benzyloxycarbonylamino-3-({5-[4-(pyridin-2-ylamino)-butyl]-4,5-dihydro-isoxazole-3-carbonyl}-amino)-propionic acid], the half-inhibitory concentration (IC50) is more than 100 µM in experiment [3] and 85 µM in experiment [2].
In experiment [2], `Cc1cc(C)c(S(=O)(=O)N[C@@H](CNC(=O)C2=NOC(CCCCNS(N)(=O)=O)C2)C(=O)O)c(C)c1` (stereo partly specified) [2-[2,4,6-trimethylphenylsulfonylamino]-3-[5-(4-aminosulfonylamino)butyl)isoxazolin-3-ylcarbonyl]amino-propionic acid] yielded an IC50 of more than 100 µM.
For `Cc1cc(C)c(S(=O)(=O)N[C@@H](CNC(=O)C2=NOC(CCCC(=O)Nc3ncc[nH]3)C2)C(=O)O)c(C)c1` (stereo partly specified) [3-({5-[3-(1H-Imidazol-2-ylcarbamoyl)-propyl]-4,5-dihydro-isoxazole-3-carbonyl}-amino)-2-(2,4,6-trimethyl-benzenesulfonylamino)-propionic acid], the IC50 in experiment [2] is more than 100 µM.
In the case of `Cc1cc(C)c(S(=O)(=O)N[C@@H](CNC(=O)C2=NOC(CCCc3cnc(N)[nH]3)C2)C(=O)O)c(C)c1` (stereo partly specified) [3-({5-[3-(2-Amino-1H-imidazol-4-yl)-propyl]-4,5-dihydro-isoxazole-3-carbonyl}-amino)-2-(2,4,6-trimethyl-benzenesulfonylamino)-propionic acid], the IC50 was found to be 0.28 µM in experiment [1] and 0.18 µM in experiment [2].
With `Cc1cc(C)c(S(=O)(=O)N[C@@H](CNC(=O)C2=NOC(CCCc3cccc(N)n3)C2)C(=O)O)c(C)c1` (stereo partly specified) [3-({5-[3-(6-Amino-pyridin-2-yl)-propyl]-4,5-dihydro-isoxazole-3-carbonyl}-amino)-2-(2,4,6-trimethyl-benzenesulfonylamino)-propionic acid], in experiment [1], the IC50 was found to be 78 µM.
In the case of `Cc1cc(C)c(S(=O)(=O)N[C@@H](CNC(=O)C2=NOC(CCCCNc3ncc[nH]3)C2)C(=O)O)c(C)c1` (stereo partly specified) [3-({5-[4-(1H-Imidazol-2-ylamino)-butyl]-4,5-dihydro-isoxazole-3-carbonyl}-amino)-2-(2,4,6-trimethyl-benzenesulfonylamino)-propionic acid], in experiment [1], it took 0.85 µM to reach half-maximal inhibition (IC50).
Consider `O=C(NC[C@H](NS(=O)(=O)c1cccc2ccccc12)C(=O)O)C1=NOC(CCCCNc2ncc[nH]2)C1` (stereo partly specified) [3-({5-[4-(1H-Imidazol-2-ylamino)-butyl]-4,5-dihydro-isoxazole-3-carbonyl}-amino)-2-(naphthalene-1-sulfonylamino)-propionic acid], for which the IC50 in experiment [1] was determined as 7.8 µM; in experiment [2], 0.57 µM.
As to `Cc1cc(C)c(S(=O)(=O)N[C@@H](CNC(=O)C2=NOC(CCCCNC3=NCCN3)C2)C(=O)O)c(C)c1` (stereo partly specified) [3-({5-[4-(4,5-Dihydro-1H-imidazol-2-ylamino)-butyl]-4,5-dihydro-isoxazole-3-carbonyl}-amino)-2-(2,4,6-trimethyl-benzenesulfonylamino)-propionic acid], the IC50 in experiment [1] is 0.69 µM; in experiment [2], 0.6 µM.
On to `Cc1cc(C)c(S(=O)(=O)N[C@@H](CNC(=O)C2=NOC(CCCCNc3nccc4ccccc34)C2)C(=O)O)c(C)c1` (stereo partly specified) [3-({5-[4-(Isoquinolin-1-ylamino)-butyl]-4,5-dihydro-isoxazole-3-carbonyl}-amino)-2-(2,4,6-trimethyl-benzenesulfonylamino)-propionic acid], for which the IC50 was 78 µM in experiment [1] and 6.5 µM in experiment [2].
On to `Cc1cc(C)c(S(=O)(=O)N[C@@H](CNC(=O)C2=NOC(CCCCNc3cc4ccccc4cn3)C2)C(=O)O)c(C)c1` (stereo partly specified) [3-({5-[4-(Isoquinolin-3-ylamino)-butyl]-4,5-dihydro-isoxazole-3-carbonyl}-amino)-2-(2,4,6-trimethyl-benzenesulfonylamino)-propionic acid], for which the IC50 in experiment [1] worked out at 11 µM; in experiment [2], 7.7 µM.
As to `Cc1cc(C)c(S(=O)(=O)N[C@@H](CNC(=O)C2=NOC(CCCCNc3ccccn3)C2)C(=O)O)c(C)c1` (stereo partly specified) [3-({5-[4-(Pyridin-2-ylamino)-butyl]-4,5-dihydro-isoxazole-3-carbonyl}-amino)-2-(2,4,6-trimethyl-benzenesulfonylamino)-propionic acid], the half-maximal inhibitory concentration (IC50) was 16 µM in experiment [1] and 6.5 µM in experiment [2].
For the compound `Cc1cc(C)c(S(=O)(=O)N[C@@H](CNC(=O)C2=NOC(CCNC(=O)Nc3ncc[nH]3)C2)C(=O)O)c(C)c1` (stereo partly specified) [3-[(5-{2-[3-(1H-Imidazol-2-yl)-ureido]-ethyl}-4,5-dihydro-isoxazole-3-carbonyl)-amino]-2-(2,4,6-trimethyl-benzenesulfonylamino)-propionic acid], the IC50 came out at 120 µM in experiment [1] and 32 µM in experiment [2].
As to `Cc1cc(C)c(S(=O)(=O)N[C@@H](CNC(=O)C2=NOC(CCCCNC(=N)N)C2)C(=O)O)c(C)c1` (stereo partly drawn) [3-{5-[4-amino(imino)methylaminobutyl]-4,5-dihydro-3-isoxazolylcarboxamido}-2-mesitylsulfonamido-(2S)-propanoic acid], the IC50 in experiment [1] came out at 0.16 µM.

Source of the values: BindingDB's records for doi:10.1021/jm9900321 (Dupont Pharmaceuticals, 2000).
